HNF4A DNA FP: change in binding of human HNF4 alpha to DNA. AID 1224865. HNF4a-FITC DNA binding, fluorescence polarization, 1 h. actives 0.3% (n = 360,000). P41235. activity change, % at 10 µM; in the data active means activity change above about 30%, passing the limit was not always enough
Target sequence (P41235 whole entry, looked up): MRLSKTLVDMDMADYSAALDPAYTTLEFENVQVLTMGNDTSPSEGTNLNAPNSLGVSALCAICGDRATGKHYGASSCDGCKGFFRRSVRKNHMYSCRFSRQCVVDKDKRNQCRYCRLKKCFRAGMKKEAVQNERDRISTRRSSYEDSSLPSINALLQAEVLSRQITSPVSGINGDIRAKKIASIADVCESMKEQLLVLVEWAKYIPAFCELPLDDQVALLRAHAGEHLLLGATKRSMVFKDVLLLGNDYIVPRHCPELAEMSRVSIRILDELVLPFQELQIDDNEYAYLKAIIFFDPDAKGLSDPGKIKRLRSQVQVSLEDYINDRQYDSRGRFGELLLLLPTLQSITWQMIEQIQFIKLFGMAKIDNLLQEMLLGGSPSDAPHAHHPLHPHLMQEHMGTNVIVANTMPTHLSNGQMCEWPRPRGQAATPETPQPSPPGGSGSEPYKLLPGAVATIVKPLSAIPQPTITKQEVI
TPT1 inhibitor: inhibitors of Candida albicans tRNA 2'-phosphotransferase TPT1. recombinant caTPT1, FP RNA substrate dephosphorylation. inhibition, % at 5 µM. actives 0.81% (n = 300,000). AID 1962;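 active means inhibition above the mean of all tested compounds plus 3 SD, set per screening campaign, cut at about 24% in these data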;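 further: plate controls were DMSO alone for no effect and ferristatin control at 100 nM for full effect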
CSN deneddyl inh: CSN deneddylation inhibition. Q92905. Purified CSN, SCF-Nedd8-OG deneddylation, fluorescence polarization. inhibition, % at 12.5 µM. actives 0.38% (n = 360,000). AID 651999;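 active means pattern-corrected inhibition above about 35%, with an unprinted fluorescence ratio check between 0.5 and 1.5, limit read from the data, passing the limit was not always enough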;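 further: 0% = enzyme with substrate and 100% = substrate without enzyme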
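Assay system: purified human Csn5 enzyme expressed in HEK293T cells; Input: 0.24 nM Csn5 enzyme, final concentration; Reagent: 10 nM SCFSkp2-Nedd8OG; Compound dosing: 12.5 µM single point; Times: reaction 90 min, room temperature; Technique: fluorescence polarization readout.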
Rpn11 inh: Rpn11 (human) deubiquitinase inhibition. inhibition, % at 20 µM. human 26S proteasome, Ub4-pepOG fluorescence polarization; 20S core pre-blocked with epoxomicin. actives 0.59% (n = 360,000). O00487. AID 588493;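 active means inhibition at 20 µM, scaled to each plate's controls, above about 33%, limit read from the data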
Target sequence (O00487 whole entry, looked up): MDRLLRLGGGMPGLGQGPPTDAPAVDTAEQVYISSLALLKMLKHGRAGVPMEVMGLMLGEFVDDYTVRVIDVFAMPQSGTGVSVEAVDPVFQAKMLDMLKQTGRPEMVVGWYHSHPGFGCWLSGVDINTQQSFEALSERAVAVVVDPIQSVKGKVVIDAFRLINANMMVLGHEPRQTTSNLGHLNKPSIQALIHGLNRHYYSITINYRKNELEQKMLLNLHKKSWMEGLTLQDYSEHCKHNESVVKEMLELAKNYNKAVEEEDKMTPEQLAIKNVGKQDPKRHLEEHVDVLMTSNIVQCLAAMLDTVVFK
XiGFP reactiv: reactivates the inactive X chromosome in mouse fibroblasts | XiGFP mouse fibroblasts, % GFP-positive cells imaging, 3 d; cells co-treated with 5-aza-dC sensitizer; scaled so ellipticine positive control = 100% | activation, % at 7.58 µM | actives 0.055% (n = 360,000) | AID 743238;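 active means mean normalized replicate activation at least 10% and every replicate at or above 10%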;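 further: 0% = median of on-plate neutral control wells and 100% = ellipticine 6 µM median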
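Assay system: SV40-immortalized XiGFP fibroblast cells, line 68-5-11; buffer or medium: DMEM plus 5-aza-dC sensitizer; compound: one concentration, pinned; timing: compounds 3 days, fix/stain 15 min at room temperature; benchmarks: positive control ellipticine, 6 µM final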
aDG glyco act: increases alpha dystroglycan glycosylation | actives 0.22% (n = 360,000) | activation, % at 10 µM | Pro5-aDG cells, alpha-DG glycosylation AlphaScreen (IIH6); 0% Pro5, 100% B10-LARGE cell signal;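 active means activation of at least 8% versus controls, or a plate z-score of at least 8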;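 further: Pro5 are CHO cells carrying HIG-tagged alpha-DG that lacks glycosylation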
caTPT1 confirm: TPT1 (C. albicans) inhibition, confirmation; AID 2149; recombinant caTPT1, fluorescence polarization, RNase T1 coupled; actives 74% (n = 2,400); shares compounds with TPT1 inhibitor; inhibition, % at 5 µM;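 active means inhibition above the primary screen limit, the mean inhibition of all tested compounds plus 3 SD, cut at about 25% in these data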
RNase T1 inh: RNase T1 inhibition in TPT1 counter-screen. shares compounds with TPT1 inhibitor. RNase T1 cleavage, fluorescence polarization, 1536-well. inhibition, % at 5 µM. actives 83% (n = 2,400). AID 2153;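 active means inhibition above the solvent-only control well mean plus 3 SD, limit set per screening run, cut at about 23% in these data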;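 further: plate controls were DMSO wells with enzyme for no effect and wells without RNase T1 for full effect; inhibitors block cleavage so intact labeled substrate keeps polarization high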
Rpn11 confirm: confirmation of human proteasome Rpn11 inhibitors. AID 602318. inhibition, % at 20 µM. purified human 26S proteasome, Ub4-pepOG fluorescence polarization; proteasome pretreated with epoxomicin. shares compounds with Rpn11 inh. actives 29% (n = 1,900)
MMP-2 counter-1: blocks human MMP-2, flagging nonselective RPN11 hits | inhibition, % at 20 µM | actives 4% (n = 1,900) | recombinant MMP-2, FRET peptide cleavage fluorescence | AID 602330 | shares compounds with Rpn11 inh;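 further: human MMP-2 activated beforehand with APMA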
Thrombin inh: blocks bovine thrombin, flagging nonselective RPN11 hits; shares compounds with Rpn11 inh; actives 13% (n = 1,900); bovine thrombin cleavage of Ub4-pepOG, fluorescence polarization; inhibition, % at 20 µM;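 active means mean inhibition at least 40% at 20 µM, or signal 3 deviations below plate average, so some actives read negative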;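 further: plate controls were thrombin with DMSO for no effect and buffer wells lacking thrombin for full effect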
CSN deneddyl val: Csn5 (human) deneddylation inhibition, single-concentration validation | shares compounds with CSN deneddyl inh | Csn5 deneddylation of SCF-Nedd8OG, fluorescence polarization, 90 min | inhibition, % at 16.6 µM | actives 62% (n = 540); in the data active means inhibition above about 50%;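 further: 0% = DMSO with enzyme and 100% = no enzyme wells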
MMP-2 counter-2: blocks human MMP-2 in a CSN deneddylation counter-screen; shares compounds with CSN deneddyl inh; recombinant MMP-2, FRET substrate fluorescence, 60 min; inhibition, % at 16.6 µM; actives 33% (n = 540);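 active means corrected plate-normalized z-score of 5 or more, or -5 or less, or inhibition of 15% or more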;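 further: plate controls were DMSO wells with enzyme for no effect and buffer wells lacking MMP-2 for full effect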
Thrombin cntr: thrombin (bovine) inhibition, counter-screen for CSN hits; actives 49% (n = 540); AID 720656; bovine thrombin cleavage of Ub4-pepOG, fluorescence polarization; inhibition, % at 16.6 µM; shares compounds with CSN deneddyl inh;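 active means inhibition at or above a set limit, with a fluorescence interference ratio between 0.5 and a set maximum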
HNF4A confirm: change in binding of human HNF4 alpha to DNA, retest | actives 99% (n = 210) | HNF4A-FITC DNA binding, fluorescence polarization, 1 h | shares compounds with HNF4A DNA FP | activity change, % at 12.5 µM; call rule not given here
* marks the source's active call; other numbers are inactive results; · = no result given; + = active, no number; ! = not confirmed by another sample. An excerpt weighted towards active compounds, which were near 1.3% of everything screened. Unless noted, no stated cut-off is given here; in the data, active means inhibition above about 40%; inactive means the rest.

SMILES | HNF4A DNA FP | TPT1 inhibitor | CSN deneddyl inh | Rpn11 inh | XiGFP reactiv | aDG glyco act | Rpn11 confirm | MMP-2 counter-1 | Thrombin inh | others
COc1ccc(N=Nc2c(O)[nH]c(=S)[nH]c2=O)cc1 | 80* | 60* | 58* | · | 0 | 0 | · | · | · | caTPT1 confirm=55*;RNase T1 inh=70*;HNF4A confirm=118*
CCc1ccccc1N1C(=O)/C(=C/c2ccc(N3CCN(C)CC3)o2)C(=O)NC1=S | 55* | 106* | 128* | · | 0 | 0 | · | · | · | caTPT1 confirm=142*;RNase T1 inh=138*;CSN deneddyl val=12;MMP-2 counter-2=-1;Thrombin cntr=77*
C/C=C/c1ccc([C@@H]2[C@@H](CO)N3CCCCN(C(=O)Cc4ccncc4)C[C@@H]23)cc1 | · | · | · | · | 0 | · | · | · | ·
O=c1[nH]c(=O)n(-c2ccc(F)cc2)c(O)c1C=Nc1ccccc1N1CCCC1 | 58* | 1 | 16 | 61* | · | 0 | 16 | 29 | -52
O=C1NC(=O)C(=Cc2coc3ccccc3c2=O)C(=O)N1 | -3 | 2 | -3 | 4 | 0 | 0 | · | · | ·
C=CCn1c(O)c(C(C)=NCCC2=CCCCC2)c(=O)[nH]c1=O | 1 | -2 | 0 | 2 | · | 0 | · | · | ·
O=C1NC(=O)C(=CN2CCc3ccccc32)C(=O)N1 | 0 | 4 | -1 | 7 | 0 | 0 | · | · | ·
COc1ccc2[nH]c3c(c2c1)CCNC3C (stereo not given) | 3 | 2 | -4 | 3 | 0 | 0 | · | · | ·
CC=Cc1ccc2n(c1=O)C[C@@H]1[C@@H](CO)[C@H](C(=O)OC)[C@H]2N1CC1CCCCC1 (mixture of isomers) | · | · | · | · | 0 | · | · | · | ·
O=c1[nH]c(=S)n(Cc2ccc(F)cc2)c(O)c1C=NCc1ccc2c(c1)OCO2 | 0 | 0 | 3 | 32* | 0 | 0 | -13 | -9 | -18
O=c1[nH]c(=S)n(Cc2ccc(F)cc2)c(O)c1/C=N/N1CCCCCC1 | 35 | 8 | -5 | 57* | 0 | 0 | 23 | 25 | 13
CCCN1[C@@H]2c3ccc(-c4cccc(C(=O)N(C)C)c4)c(=O)n3C[C@H]1[C@H](CO)[C@H]2C(=O)OC | · | · | · | · | 0 | · | · | · | ·
COc1ccc2c3c([nH]c2c1)C(C)NCC3 (stereo not given) | 42* | 27* | 31 | 78* | · | 0 | 58* | -8 | 48* | caTPT1 confirm=2;RNase T1 inh=6;HNF4A confirm=55*
O=C1NC(=O)N(Cc2ccco2)C(=O)/C1=C/c1cccn1CCOc1ccccc1Cl | -9 | 12 | 22 | 6 | 0 | 0 | · | · | ·
O=c1[nH]c2ccccc2n1C1CCN(C(c2cccc3ccccc23)c2nnnn2Cc2ccccc2)CC1 (stereo not given) | -2 | · | 1 | 7 | 0 | -1 | · | · | ·
O=C1NC(=O)N(Cc2ccccc2Cl)C(=O)/C1=C/N1CCOCC1 | 37* | 40* | 30 | · | · | 0 | · | · | · | caTPT1 confirm=47*;RNase T1 inh=60*;HNF4A confirm=54*
COc1ccc(/C=C/C(=O)c2c(O)n(CCC3=CCCCC3)c(=O)[nH]c2=O)cc1OC | 0 | 9 | 33 | 44* | 0 | 0 | + | -62 | +
CCc1ccccc1N1C(=O)CC(=O)NC1=O | 6 | 6 | 4 | 28* | 0 | 0 | -8 | -37 | 4
C/C=C/c1ccc(C2[C@@H]3CN(Cc4cocn4)C[C@H]2N3)cc1 (stereo not given in full) | · | · | · | · | 0 | · | · | · | ·
CCN(CC)P(=O)(NC(=O)C(Cl)(Cl)Cl)N(CC)CC.[Cl-].[Cl-].[Cl-].[Nd+3] | 53*! | 2 | 104*! | 63* | 0 | 0 | 6 | -9 | -27
COC(=O)[C@@H]1[C@@H](CO)[C@@H]2Cn3c(ccc(-c4ccncc4)c3=O)[C@H]1N2CCc1ccccc1 | · | · | · | · | 0 | · | · | · | ·
CN1[C@@H]2CN(S(C)(=O)=O)C[C@H]1C2c1ccc(Br)cc1 (stereo not given in full) | · | · | · | · | 0 | · | · | · | ·
CC(C)c1ccc(N2C(=O)CC(=O)NC2=O)cc1 | 10 | 20 | 7 | 37* | 0 | 0 | 15 | 3 | 4
C=CCN1[C@@H]2CN(CC(F)(F)F)C[C@H]1C2c1ccc(Br)cc1 (stereo not given in full) | · | · | · | · | 0 | · | · | · | ·
CN(C)CCN=Cc1c(O)n(Cc2ccc3c(c2)OCO3)c(=S)[nH]c1=O | 1 | -2 | -4 | 13 | 0 | 0 | · | · | ·
O=C1NC(=O)N(c2ccc3c(c2)OCO3)C(=O)/C1=C\c1ccc(N2CCCCC2)o1 | 169 | 126* | 89* | · | 0 | 0 | · | · | · | caTPT1 confirm=148*;RNase T1 inh=145*;CSN deneddyl val=138*;MMP-2 counter-2=-26;Thrombin cntr=54
O=c1c2ccccc2nc(-c2ccco2)n1-c1nccs1 | 2 | 0 | -2 | 50* | · | 0 | -12 | -28 | -6
Cc1ccccc1-n1c(O)c(/C=C2/C(c3ccccc3)=Nc3ccccc32)c(=O)[nH]c1=O | 3 | 6 | -4 | 41* | 0 | 0 | 35 | 10 | 25
O=C(Cc1ccccc1)N1CCCCN2[C@H](CO)[C@@H](c3ccc(-c4ccccc4)cc3)[C@H]2C1 | · | · | · | · | 0 | · | · | · | ·
O=C(c1ccccc1)c1ccccc1N=Cc1c(O)[nH]c(=O)[nH]c1=O | 4 | 6 | 25 | -2 | 0 | 0 | · | · | ·

Source: PubChem
